Data taken from ChEMBL document CHEMBL1122142, “Synthesis and antiinflammatory activity of hexahydrothiopyrano[4,3-c]pyrazoles and related analogues” (J Med Chem, 1982).

Key:
Cavia porcellus [1] = test: The compound was evaluated for the delayed hypersensitivity skin reaction (DHSR) activity after subcutaneous administration; 11/27
Mus musculus [2] = test: Inhibition of Mouse Active Arthus reaction following 150 mg/Kg i.p.; 41-60% inhibition.; type: functional; details: Mus musculus, ip
Mus musculus [3] = test: Inhibition of Mouse active Arthus (MAA) reaction activity was determined for peroral dose of 300 mg/kg in mouse; 31-40%; type: functional; details: route oral
Mus musculus [4] = organism: Mus musculus; test: The compound was evaluated for the mouse active Arthus (MAA) reaction activity expressed as inhibitory dose.; type: functional; details: read-out: ID50 (the source's name)
Outline: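 CD-1 mice were sensitized ip with a 1:1 Freund's complete adjuvant emulsion containing BSA in saline, 5 weeks before challenge. Compound was suspended in 1% Na CMC in pyrogen-free saline and given as one ip or oral dose 1 h before skin challenge with BSA. Screening doses were 150 mg/kg ip and 300 mg/kg po, with some at 75 or 50 mg/kg ip. Lesions were excised 3.5 h after challenge and weighed against controls.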

Cavia porcellus [5] = test: The compound was evaluated for the delayed hypersensitivity skin reaction (DHSR) activity after subcutaneous administration; 8/1
Mus musculus [6] = test: Mouse active Arthus (MAA) reaction activity was determined for an ip dose of 150 mg/kg in mouse; 31-40%; type: functional; details: route intraperitoneal
Cavia porcellus [7] = test: Tested in delayed hypersensitivity skin reaction (DHSR) after subcutaneous administration, activity reported as percent inhibition of erythema/induration of lesion; 7/1; type: functional
Outline: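 Male Hartley guinea pigs were sensitized with Mycobacterium tuberculosis in Freund's incomplete adjuvant, injected into each hind footpad and subcutaneously at the neck. After 3 weeks, 1.2 μg PPD was given intradermally. Compound in sesame oil was given sc, 3 animals per group, 30 min before and 5 h after PPD; screening dose 50 mg/kg.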

Mus musculus [8] = test: Inhibition of Mouse active Arthus (MAA) reaction activity was determined for peroral screening dose of 150 mg/kg in mouse; 21-30%; type: functional; details: route oral

CN1CCN(CCCN2N=C3/C(=C/c4ccc([S+](C)[O-])cc4)CSCC3C2c2ccc([S+](C)[O-])cc2)CC1.O=C(O)/C=C\C(=O)O (stereo not drawn)
Activity (Cavia porcellus [1]): 11 | inhibition in vivo at 150 mg/kg (Mus musculus [2]): 41% | inhibition in vivo at 300 mg/kg (Mus musculus [3]): 31% | ED50 (Mus musculus [4]): 190 mg/kg

C#CCN1N=C2/C(=C/c3cccc(C(F)(F)F)c3)CS(=O)(=O)CC2C1c1cccc(C(F)(F)F)c1 (stereo not drawn)
Activity (Cavia porcellus [5]): 8 | inhibition in vivo at 150 mg/kg (Mus musculus [6]): 31%

CCCN1N=C2/C(=C/c3ccc(C(C)(C)C)cc3)CS(=O)(=O)CC2C1c1ccc(C(C)(C)C)cc1 (stereo not drawn)
Activity (Cavia porcellus [7]): 7 | inhibition in vivo at 150 mg/kg (Mus musculus [8]): 21%
